Assay results: ChEMBL document CHEMBL4513216, “Probing the Open Global Health Chemical Diversity Library for Multistage-Active Starting Points for Next-Generation Antimalarials” (ACS Infect Dis, 2020)

Assay: Toxicity liver stage against HepG2, at 10uM
Type: cell-based
Set-up: test concentration 10 uM, cell line HepG2-A16-CD81EGFP
Details: human, HepG2-A16-CD81EGFP cells; read-out: INHIBITION
In short: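 Uninfected HepG2-A16-CD81EGFP cells, 3 × 10^3 per well, 1536-well, plated on prespotted compound at 10 μM final, parasite-free screening media added to match infected plates; puromycin 10 μM positive, DMSO 0.5% negative; run in parallel with 48 h PbLuc assay at 37 °C, 5% CO2; viability by CellTiter-Glo luminescence, normalized to controls.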

Row | SMILES | cytotoxicity at 10 µM
1 | CCN(C)CC(C)Cn1cnc(-c2ccccc2)c1C (stereo not given) | -3.06%
2 | CCNc1ncc(C(=O)NC(CC)c2ccnn2C)cn1 (stereo not given) | -2.4%
3 | CCc1ccsc1C(=O)NC(Cc1ccccc1)C(N)=O (stereo not given) | 9.01%
4 | NC(=O)C(NC(=O)COCCc1ccccc1)c1ccccc1F (stereo not given) | -11%
5 | Cc1ccc(-c2noc(CN3CCCC(Cn4cncn4)C3)n2)cc1 (stereo not given) | -7.12%
6 | Cc1cnc(CN(C)C2CCN(CC(=O)Nc3nccs3)C2)o1 (stereo not given) | -1.49%
7 | Cc1cc(CNC(=O)NCC(O)c2cccc(C(F)(F)F)c2)no1 (stereo not given) | -6.79%
8 | CN(c1ccncn1)C1CC2(CCN(C(=O)c3cncs3)C2)C1 (stereo not given) | -8.13%
9 | O=C(c1ccc[nH]1)N1CCCn2c(CNC3CCC3)nnc2C1 | -105%
10 | CN1CCCC[C@@H]2[C@H]1[C@@H](c1ccccc1)CCN2C(=O)c1ccccc1 | -4.3%
11 | CCOC(=O)C1CCCN(c2ccc(-c3nc(C)no3)cn2)C1 (stereo not given) | -3.74%
12 | CN(CCc1ccccn1)C(=O)CCC1CCCN(c2ncccn2)C1 (stereo not given) | 1.64%
13 | Cc1ccc(CNC(=O)Nc2nnc(C3CC3)s2)n1C | -1.61%
14 | O=C1NCCN1C1CCCN(Cc2coc(-c3ccc(F)cc3)n2)C1 (stereo not given) | 8.63%
15 | CS(=O)(=O)N1CCC2(CC1)CC(OCC1CCOCC1)CO2 (stereo not given) | 8.16%
16 | CC(C)CS(=O)(=O)N1C[C@@H]2C[C@H](C(=O)Nc3cccnc3)[C@H](C1)O2 | -1.55%
17 | CC(C)NC(=O)CC(C)NCc1ccc(F)cc1Cl (stereo not given) | -40.7%
18 | CCOc1ccc(NC(=O)NCc2cccnc2OCC)cc1 | -8.67%
19 | O=C(c1ccco1)N(c1ccc(F)cn1)C1CCOCC1 | -19.8%
20 | CC(C)c1noc(C(C)N2CCN(Cc3cccnc3)CC2)n1 (stereo not given) | -5.44%
21 | CCN(C(=O)CCn1cccn1)C1CC1 | -6.16%
22 | CN1CCCN(C(=O)NCc2cccnc2-n2cccn2)CC1 | -17.9%
23 | Cc1ccccc1CS(=O)(=O)CC(=O)N(C)Cc1cccc(F)c1 | 4.8%
24 | Cc1cc(C2CCCN2Cc2nc3c(cnn3C)c(=O)[nH]2)on1 (stereo not given) | -10.7%
25 | Cn1ccc2c(C(=O)N3CCN(C(=O)C4CCCC4)CC3)cccc21 | -0.53%
26 | CN(C)C[C@H]1C[C@@H]2CN(C(=O)c3ccno3)C[C@@H]2O1 | -6.32%
27 | CCc1nc(CN(C)C2CCN(Cc3nc(C4CC4)no3)C2)no1 (stereo not given) | 14.9%

Row | SMILES | cytotoxicity at 10 µM
28 | CN1C(=O)CO[C@H](c2ccc(NC(=O)Cc3cccs3)cc2)[C@H]1CO | 0.931%
29 | Cn1cnc(-c2nc(C(=O)NC3CC3)c3ccccn23)c1 | -114%
30 | O=C1[C@H]2CN(CC3CC3)C[C@H]2CN1c1ccsc1 | 2.88%
31 | CCOCC(=O)N1Cc2nccn2CC(CN(C)C)C1 (stereo not given) | -124%
32 | FC(F)(F)c1ccc2nc([C@H]3CCN(C4CCC4)C3)[nH]c2c1 | 8.04%
33 | Cc1cc(NC2CC3(CCN(Cc4ncccc4F)C3)C2)ncn1 (stereo not given) | 0.0666%
34 | O=S(=O)(Cc1ccon1)N1CCN(c2ccncc2Cl)CC1 | -4.96%
35 | COc1c(C)cnc(CNC(=O)c2cnc3onc(C)c3c2)c1C | 26.3%
36 | Cc1cc2nc(O)c(O)nc2cc1S(=O)(=O)NC1CC1 | 9.43%
37 | Cc1cc(-c2nn3c(C4CC4)nnc3s2)on1 | -2.37%
38 | CN(Cc1cc(=O)c(O)co1)C1CCN(c2ccc(F)cc2)CC1 | -3.73%
39 | COc1ccccc1C(C)CNC(=O)c1c(C)nn(C)c1OC (stereo not given) | -11.4%
40 | Cc1nn(CC(=O)N2CCN(c3ccccc3F)CC2)c(C)c1Cl | -12.6%
41 | Cn1cc(Br)cc1C(=O)NC1(C#N)CC1 | 21.8%
42 | CC(C)Nc1nc2c(s1)C(=O)CN(C)C2 | -9.77%
43 | CN(C)C(=O)C1CN(Cc2ccccn2)CCN(S(C)(=O)=O)C1 (stereo not given) | 26.9%
44 | Cc1nc(C)n(CC2CCCCN2Cc2nnc(-c3ccco3)o2)n1 (stereo not given) | -10.2%
45 | COc1ccc(OC)c(CN(C)c2ncc(S(N)(=O)=O)s2)c1 | 5.8%
46 | COCC(=O)N1CCCC(c2noc3nc(C)cc(C(F)(F)F)c23)C1 (stereo not given) | -2.25%
47 | CN(Cc1cnn(C)c1)C(=O)CCS(=O)(=O)c1ccc2c(c1)OCCO2 | -17%
48 | CN(C)Cc1nc2c(o1)CN(S(=O)(=O)c1cccs1)C2 | -112%
49 | Fc1ccc(-c2nc(CN3CCCC3Cn3cncn3)co2)cc1 (stereo not given) | -8.28%
50 | CCCN1CC2(CCN(c3ccc(C(C)=O)cn3)CC2)CC1C(=O)O (stereo not given) | -0.909%
51 | COc1ccc(Cl)cc1C(=O)N1CCOC2(CNCCOC2)C1 (stereo not given) | -9.73%
52 | Cc1cc(C(=O)N2CCCC(n3cncn3)C2)c(C)n1C1CC1 (stereo not given) | -3.32%
53 | CCC(CNC(=O)c1nc(=O)[nH][nH]1)Oc1ccccc1C(F)(F)F (stereo not given) | 1.45%
54 | O=C(Nc1nnc[nH]1)C(c1cccc(F)c1)N1CCOCC1 (stereo not given) | -9.07%

Row | SMILES | cytotoxicity at 10 µM
55 | Cc1cnn(CC(C)NCc2csc(-c3ccco3)n2)c1 (stereo not given) | 3.44%
56 | COC1CN(C(=O)NCC(N)=O)CCC(=O)N(C)c2ccccc21 (stereo not given) | -3.84%
57 | Cc1cc(-c2cnn(CCNC(=O)c3cnn(C)c3)c2C2CC2)on1 | -5.58%
58 | CC(C)N1CCCC(C(=O)NC(C)(C)c2nnc(N)s2)C1 (stereo not given) | -2.4%
59 | Cc1ccc(C2CN(CCCC#N)CCO2)c(C)c1 (stereo not given) | -2.16%
60 | c1ccc2oc(CCCN3CCOC(Cn4cccn4)C3)nc2c1 (stereo not given) | 0.987%
61 | O=C(c1cccs1)N1CCC2(CC1)CC(Oc1ccccc1)CO2 (stereo not given) | 15.4%
62 | CN(CC(=O)NCc1ccco1)Cc1nc2c(s1)CCCC2 | 13.6%
63 | CC(Cc1ccco1)NC(=O)Nc1ccc(N2CCCC2)nc1 (stereo not given) | -3.31%
64 | COc1cccc(C(=O)Nc2ccc(OCCC(N)=O)cc2)c1OC | 4.19%
65 | COCc1nc(C2CCN(Cc3nccn3C)CC2)no1 | -14.2%
66 | Cc1ncc(-c2ccncc2)c(C2CCN(C(=O)c3ccco3)CC2)n1 | 4%
67 | CC(C)CN1CC(c2nc(-c3cccc(F)c3)c[nH]2)CC1=O (stereo not given) | 4.52%
68 | CCN(Cc1cnn(C)c1)C(=O)c1ccc(C)c(N2CCNC2=O)c1 | -7.08%
69 | Cc1cc(C)nc(NC2CCN(CCOC(C)C)CC2)n1 | -10.8%
70 | NC(=O)c1cc(NC(=O)N2CCOCC2)ccc1F | -48.8%
71 | CCCc1nnc(NC2CCN(CCO)CC2)o1 | 8.35%
72 | O=C(Cc1ccccc1F)NCC1CCN(CCN2CCOCC2)C1 (stereo not given) | -47%
73 | CC(NCC1CCN(CCO)CC1)c1ccc(Cl)cc1 (stereo not given) | -9.12%
74 | CCOCCn1c(=O)[nH]c2cc(C(=O)N(C)Cc3cc(C)[nH]n3)ccc21 | -0.673%
75 | O=C(Cc1csc(-c2ccco2)n1)N1CCSCC1 | -16.2%
76 | CCc1cnc(NCc2nc(CSC)no2)nc1 | 7.15%
77 | N#Cc1cnc2ccccc2c1N1CCN(CCC(=O)O)CC1 | -1.28%
78 | COc1ccc(CNC(=O)N2CCOCC2C2CC2)cc1C (stereo not given) | 10.4%
79 | Clc1ccc(-c2nc(CN3CCCC3Cn3cncn3)co2)cc1 (stereo not given) | -1.66%
80 | COCc1cc(O)nc(C2CCCN(Cc3cccc(Cl)c3Cl)C2)n1 (stereo not given) | -7.47%
81 | Cc1noc(C)c1CC(=O)N1CCCC(Cc2ccccn2)C1 (stereo not given) | 4.75%

Row | SMILES | cytotoxicity at 10 µM
82 | CCC1=N[C@@]2(CC[C@@H]3CN(CC4CC4)C[C@@H]32)C(=O)N1 | 4.86%
83 | CNC(=O)NC(=O)CCN1CCCC1c1nc(C2CCCCC2)co1 (stereo not given) | 5.44%
84 | CN1CCN(C2CCN(C(C(N)=O)c3ccccc3)CC2)C1=O (stereo not given) | -4.29%
85 | Cc1nn(C)cc1-c1ccnc(N(C)Cc2ccoc2)n1 | 23.8%
86 | Cc1cc(=O)[nH]c(-n2nc(-c3ccccc3)cc2N)n1 | 5.71%
87 | COc1ccccc1CC(=O)N1C[C@@H]2CC[C@H]1CN(Cc1cscn1)C2 | -1.87%
88 | CC(C)CC(=O)Nc1cc(C(=O)N(C)C(C)C)ccc1Cl | -7.62%
89 | CS(=O)(=O)N1CCN(c2cc(-n3cccc3)ncn2)CC1 | 4.65%
90 | NC(=O)N1CCCC(C(=O)NCCOc2ccc(F)c(F)c2)C1 (stereo not given) | 2.94%
91 | NC(=O)CN1CC2(CCC1=O)CCN(Cc1ccccc1F)CC2 | 1.81%
92 | O=C(N1CCCC1)N1CCN(c2ccc(Cl)nn2)C(=O)C1 | 7.33%
93 | Cc1cc(C(=O)N2CCCCC2C)ccc1NCCCO (stereo not given) | -4.35%
94 | CC(c1nc(C(C)(C)C)no1)N1CCN(c2ccc(C#N)cn2)CC1 (stereo not given) | 3.84%
95 | Cc1cccc(CN2CC3(CCN(Cc4ccco4)CC3)OCC2=O)n1 | 8.1%
96 | Nc1ncc(CN2CCC(O)(c3ccccc3F)CC2)cn1 | 1%
97 | Cc1cc(C)n(CC2CN(CC(=O)Nc3c(C)n[nH]c3C)CCO2)n1 (stereo not given) | -9.86%
98 | O=C(c1ccccc1C(F)(F)F)N1CC[C@@H](N2CCC(O)CC2)[C@H](O)C1 | -2.49%
99 | COc1cc2cc(C)c(SCCN3CCCC3)nc2cc1OC | -7.48%
100 | Cc1nc2ccccn2c1CC(=O)N[C@@H]1CCC[C@@H](N2CCCC2)[C@@H]1O | -5.13%
101 | CC(C)CS(=O)(=O)N1CCC2(CC1)CCn1c(-c3cnn(C)c3)cnc12 | -131%
102 | Cc1cccc(OCC(O)CN2CCC(Cn3cccn3)CC2)c1 (stereo not given) | -1.43%
103 | O=C(CSc1ccncc1)N1C[C@@H]2CC[C@H]1CN(Cc1cccnc1)C2 | 4.66%
104 | C=C(C)COc1cccc(CN(C)C(C)c2ccncn2)c1 (stereo not given) | -47.6%
105 | Cc1n[nH]c(C2CN(Cc3ncc(C(C)C)o3)CCO2)n1 (stereo not given) | -6.32%
